From ChEMBL document CHEMBL1139056, “3D-QSAR design of novel antiepileptic sulfamides” (2007)
Activity calls are given as the source filed them. No cut-off for these calls is given here.

What was measured:
[1] = tested on: Mus musculus; experiment: Anticonvulsant activity in ip dosed Albino mouse by PIC test; assay type: functional, organism-based
Procedure, shortened: (§1)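 Mice of matched age and weight, 12-h light/dark cycle, food and water ad libitum. Dosing ip in 30% PEG 400 and 10% water at 0.01 ml/g body weight. PIC and PTZ seizure tests run by NIH antiepileptic drug development program standard procedures.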

[2] = tested on: Mus musculus; experiment: Anticonvulsant activity in ip dosed Albino mouse assessed as time of peak effect by MES test; assay type: functional
Procedure, shortened: (§2)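 Albino mice of matched age and weight, 12-h light/dark cycle, free food and water. Compound given ip in 30% PEG 400 and 10% water, 0.01 ml/g body weight. MES test by NIH antiepileptic drug development program standard procedures. ED50 from groups of six mice at several doses at time of peak effect; Litchfield–Wilcoxon with 95% confidence intervals.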

[3] = tested on: Mus musculus; experiment: Anticonvulsant activity in ip dosed Albino mouse by PTZ test; assay type: functional, organism-based; procedure, shortened: as §1
[4] = tested on: Mus musculus; experiment: Anticonvulsant activity in ip dosed Albino mouse by MES test; assay type: functional; procedure, shortened: as §2

| SMILES | Activity [1] | Activity [2] [h] | Activity [3] | ED50 [4] [µmol/kg] | Activity [4] |
| --- | --- | --- | --- | --- | --- |
| O=S(=O)(NCc1ccccc1)NCc1ccccc1 [BENZYL(BENZYLSULFAMOYL)AMINE] | inactive | 2 | inactive | 238 |  |
| O=S(=O)(N1CCOCC1)N1CCOCC1 | inactive |  | inactive |  | inactive |
| CCCCNS(=O)(=O)NCCCC [BUTYL(BUTYLSULFAMOYL)AMINE] | inactive | 2 | inactive | 295 |  |
| O=S(=O)(NC1CC1)NC1CC1 | inactive |  | inactive |  | inactive |
| O=S(=O)(NC1CCCCC1)NC1CCCCC1 |  | 0.5 | inactive | 151 |  |
